Test results published in ChEMBL document CHEMBL4513216, “Probing the Open Global Health Chemical Diversity Library for Multistage-Active Starting Points for Next-Generation Antimalarials” (ACS Infect Dis, 2020).

Assay: Toxicity liver stage against HepG2, at 10uM
Assay type: cell-based
Parameters: test concentration 10 uM, cell line HepG2-A16-CD81EGFP
Conditions: human, HepG2-A16-CD81EGFP cells; read-out: INHIBITION
Summary of the method: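 Uninfected HepG2-A16-CD81EGFP cells, 3 × 10^3 per well, 1536-well, plated on prespotted compound at 10 μM final, parasite-free screening media added to match infected plates; puromycin 10 μM positive, DMSO 0.5% negative; run in parallel with 48 h PbLuc assay at 37 °C, 5% CO2; viability by CellTiter-Glo luminescence, normalized to controls.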

| Structure (SMILES) | cytotoxicity at 10 µM |
| --- | --- |
| O=C(CCNC(=O)c1ccc(Cl)cc1)NCc1nc(C2CC2)no1 | 0.648% |
| COc1ccc(-c2cc(C[C@@H]3C[C@H](N(C)C)C3(C)C)no2)cc1 | -1.3% |
| O=C(NC[C@@H]1CCCO1)c1cccnc1N1CCCC1c1ccccn1 (some centres undefined) | -1.08% |
| Cc1nn(-c2ncnc3[nH]cnc23)c2c1C(C(C)C)CC(=O)N2 (centres undefined) | 10.8% |
| COC(=O)CNC(=O)c1cn(-c2ccccn2)c(=O)c2ccccc12 | 0.0537% |
| O=C(NCCc1nccs1)[C@H](c1ccccc1)n1cnnn1 | -0.607% |
| CSCC(C)(O)CNC(=O)c1cc(Cl)ccc1Cl (centres undefined) | 9.88% |
| CCOCC(=O)N1C[C@H]2CN(CC3CC3)C(=O)[C@H]2C1 | 3.94% |
| CC(C)NC(=O)N1CCCC2(CCN(c3ccccc3)C2=O)C1 (centres undefined) | -2.22% |
| CN(C)CCO[C@H]1CN(C(=O)c2ccc3c(c2)OCO3)[C@@H]2COC[C@H]12 | -151% |
| NC(=O)N1CC[C@H]2CO[C@H](CNC(=O)c3ccnnc3)[C@H]2C1 | -4.7% |
| CC(C)c1nc(-c2cc(C(=O)NCCCO)c3ccccn23)cs1 | 9.7% |
| O=C(c1ccoc1)N1C[C@H]2CC[C@@]3(N=C(c4ccccc4)NC3=O)[C@H]2C1 | 6.79% |
| CCCc1nnsc1C(=O)NCC1CCN(S(C)(=O)=O)CC1 | -19.7% |
| Cn1cc(CN2CC[C@@H]3O[C@H](C(=O)N4CCOCC4)C[C@@H]32)cn1 | -8.08% |
| O=C(N[C@@H]1CN(Cc2ccc3c(c2)OCO3)[C@@H]2CCCO[C@@H]21)C1CC1 | 2.06% |
| Cn1c(SCC(N)=O)nnc1-c1csc2c1CCCC2 | 36.2% |
| Cc1cc(-c2ccc(=O)n(CCNC(=O)C3CC3)n2)c(C)o1 | -10.2% |
| Cc1cnc(CCNC(=O)C2CCN(S(=O)(=O)c3ccc(F)cc3)C2)s1 (centres undefined) | 2.56% |
| CC(=O)N1CCC(C(=O)c2cnn(-c3ccccc3)c2N)C1 (centres undefined) | 5.54% |
| Cc1ncc(-c2ccncc2)c(C2CCN(C(=O)c3ccco3)CC2)n1 | 4% |
| CNC(=O)C1CN(Cc2cc(C)on2)CCN(C(C)=O)C1 (centres undefined) | -3.02% |

| Structure (SMILES) | cytotoxicity at 10 µM |
| --- | --- |
| Cc1ncsc1C(=O)N1CCC(c2ncncc2-c2ccnc(N)c2)C1 (centres undefined) | -0.197% |
| CC1(C(=O)N2CCN(C3CCCC3)CC2)CNCCO1 (centres undefined) | 6.26% |
| COC(=O)c1c(C(F)(F)F)cnc(OC)c1Cl | 7.03% |
| CC(O)CN1CCN(Cc2cccc(C#N)c2)CC1 (centres undefined) | 9.56% |
| CCOC(C)c1nc(COc2nc(C)no2)cs1 (centres undefined) | -1.64% |
| Cc1noc(CN(CCO)Cc2cc(Br)ccc2F)n1 | 2.2% |
| O=S1(=O)CCC(c2nnc(-c3cnc4onc(C5CCCC5)c4c3)o2)C1 (centres undefined) | 1.84% |
| COCCCN1Cc2cccc(NC(=O)C(C)(C)C)c2C1 | 2.06% |
| FC(F)(F)Sc1ccccc1NCc1nc(C2CC2)no1 | 0.858% |
| CCC(C)NC(=O)Nc1cccc(OCCCC#N)c1 (centres undefined) | -2.01% |
| CNS(=O)(=O)c1ccccc1N1CCN(C(=O)C(C)C)CC1 | 4% |
| CCOCCS(=O)(=O)Cc1ccn(-c2cccc(F)c2)n1 | 4.48% |
| Cn1cc(C(=O)CC2CCCN2C(=O)c2ccc3[nH]ncc3c2)cn1 (centres undefined) | -2.53% |
| CN(C)C(C(=O)NCC1(O)CCCCC1)c1c(F)cccc1F (centres undefined) | -5.52% |
| O=S(=O)(c1c(F)cccc1F)N1CCCC1c1nnc2n1CCCCC2 (centres undefined) | 11.2% |
| CCC(Nc1nc(C(F)(F)F)nc2ccccc12)C(=O)O (centres undefined) | 3.75% |
| N#Cc1ccc(CNC(=O)NC2CCCN(c3ncccn3)C2)cc1 (centres undefined) | 5.38% |
| CC(OCCCNC(=O)c1cccnc1O)c1ccccc1 (centres undefined) | 4.88% |
| CN(CCNc1cc(N2CCCC2CO)ncn1)Cc1ccccc1 (centres undefined) | 15.7% |
| c1ccc(-c2nc(CN3CCn4c(nnc4C4CC4)C3)no2)cc1 | -3.47% |
| CN1CCN(C(=O)C2CCCN2c2ncnc3ccsc23)CC1 (centres undefined) | 9.19% |
| COc1cc(C)nc(N2CCN(C(C)c3nc(C4CC4)no3)CC2)n1 (centres undefined) | 1.46% |

| Structure (SMILES) | cytotoxicity at 10 µM |
| --- | --- |
| O=C(NCCNC(=O)c1ccc(Br)cc1)c1ccc(O)cc1 | -0.988% |
| O=C(NCCCO)Nc1ccccc1 | 1.52% |
| Cc1cc(C(=O)N2CCCC(N3CCNC3=O)C2)nn1C(C)(C)C (centres undefined) | -1.44% |
| CCOc1ccc(C(=O)N(C)C)cc1NC(=O)c1ccsc1 | -0.12% |
| COc1ccc(CNc2nnc(CC(C)(C)C)o2)cc1C#N | -10.1% |
| Cn1cc(-c2cccc(CNC(=O)N3CCC[C@@H]3CO)c2)cn1 | -5.89% |
| O=C(C1CCCOC1)N1CCCc2ccccc21 (centres undefined) | 10.1% |
| CN(C)CC1CN(Cc2c(Cl)ccc3cccnc23)CCO1 (centres undefined) | 4.2% |
| O=S(=O)(NC1CCC2(CC1)OCCO2)c1cccc(Br)c1 | -5.65% |
| COCCNC(=O)N1CC(Cc2ccccc2F)C1 | -6.4% |
| Cc1csc(NC(=O)NCCCN2CCC(C(N)=O)CC2)n1 | 2.48% |
| CCC(C)NS(=O)(=O)Cc1cccc(NC(=O)C2=CCCC2)c1 (centres undefined) | -0.217% |
| CC(C)(C)OC(=O)N1CCN(S(=O)(=O)CCCC#N)C2(CCCCC2)C1 | -6.1% |
| Cc1noc2ncc(S(=O)(=O)Nc3cc(C(C)(C)C)n[nH]3)cc12 | 3.26% |
| CCS(=O)(=O)CCNC(=O)NCc1ccccc1-n1cccn1 | 4.87% |
| CCOc1ccc(C#N)cc1NC(=O)N1CCCC(NC(=O)CC)C1 (centres undefined) | 0.711% |
| O=C(CCc1ccccc1)Nc1ncccc1OC(F)F | -3.45% |
| O=C(CCCn1cncn1)NC1(c2ccccc2)CCC1 | -11.5% |
| Cc1cccc(N2CCN(C(=O)CN3CCN(CCO)CC3)CC2)c1 | -15.5% |
| CC(C)Cc1cc(C(=O)NCc2nnc[nH]2)[nH]n1 | -2.95% |
| COc1ccccc1-c1ncc(CN2CCCC(CCC(N)=O)C2)s1 (centres undefined) | -6.34% |
| CC(C)(C)c1ncc(C(=O)N2CCN(C(=O)c3ccc[nH]3)CC2)c(O)n1 | -6.74% |

| Structure (SMILES) | cytotoxicity at 10 µM |
| --- | --- |
| CCN(CCOc1ccc(F)cc1)C(=O)c1ccncc1Cl | -3.35% |
| COc1cccc2c1OCC(CNC(=O)Cc1csc(C(C)=O)c1)C2 (centres undefined) | -146% |
| Cc1ccc(C#N)c(N2CCC3(CCCN(C4CCOCC4)C3=O)C2)n1 (centres undefined) | -125% |
| CC(C)Oc1cc(N2CC[C@@H](N3CCOCC3)[C@H](O)C2)nc(N)n1 | -2.32% |
| CCn1c(C2CCCN(Cc3ccc4ccccc4n3)C2)nn(C)c1=O (centres undefined) | 0.687% |
| CCCn1ncc(C(=O)N2CCN(C3Cc4ccccc4C3)CC2)c1C | -139% |
| O=C(C1CC1)N1CCCN(c2ncnc3c2CCNCC3)CC1 | 5.52% |
| O=C(NCCC1COc2ccccc2O1)c1ccc(-c2cc[nH]n2)nc1 (centres undefined) | -6.84% |
| O=C(N[C@@H]1CCCNC1)C1(Oc2ccc(Cl)cc2)CCNCC1 | -4.73% |
| O=C(O)CNc1cc(-c2cc(C(=O)NC3CC3)ccn2)c2cc[nH]c2n1 | -5.2% |
| CN(CC(C)(C)C)c1ccc(C(=O)NCCCc2ccccn2)cn1 | -49.1% |
| CCC1CN(C(=O)c2cccnc2O)CCC(=O)N1Cc1ccccc1 (centres undefined) | 3.65% |
| CC1(C(=O)NCc2cccnc2Oc2ccc(F)cc2F)CCCNC1 (centres undefined) | -5.68% |
| Cc1ccc([C@@H]2CN(C(=O)c3ccc[nH]3)C[C@H]2NC(=O)C2CC2)cc1 | -21.5% |
| COc1c(C2CCCN2C(=O)c2csc(C3CC3)n2)c(C)nn1C (centres undefined) | 4.53% |
| O=C(CCOc1ccccc1F)N1CCCCC1Cn1cccn1 (centres undefined) | -4.47% |
| CC(C)Oc1ccc(C(=O)N2CCCCC2Cn2cccn2)cn1 (centres undefined) | -14.9% |
| CCn1ccnc1CN1CCCN(C(=O)c2cnn(C)c2)CC1 | -7.25% |
| Cc1cc(C)c(CNC(=O)N2CCN(c3ccncc3)CC2)c(=O)[nH]1 | -3.57% |
| Cc1ccccc1C(=O)Nc1cnn(CCN2CCOCC2)c1 | -11.7% |
| CCc1nc(CN2CCCC(NCc3nc4ccccc4o3)C2)no1 (centres undefined) | -3.81% |
| CS(=O)(=O)c1ccc(CNC(=O)Nc2cn[nH]c2)cc1 | -1.88% |

| Structure (SMILES) | cytotoxicity at 10 µM |
| --- | --- |
| CCc1nc(C2CCCN2C(=O)c2ccc3c(c2)[nH]c(=O)n3C)no1 (centres undefined) | 1.04% |
| Cc1cc(C)n(CC2CN(c3ncnc4[nH]ccc34)CCO2)n1 (centres undefined) | -6.88% |
| O=C(c1cnc(-c2cnccn2)s1)N1CCCC1Cn1cccn1 (centres undefined) | -3.99% |
| O=C(CCOCC(F)(F)F)N1CCCC1c1noc(C2CC2)n1 (centres undefined) | 0.111% |
| c1ccc(-c2noc(CN3CCOC(Cn4cccn4)C3)n2)nc1 (centres undefined) | -15% |
| Cc1nn2cccnc2c1C(=O)N1CCCC(n2ccnc2)C1 (centres undefined) | -4.62% |
| CCNc1cc2c(nn1)CCN(C(=O)c1ccc(CNC(C)=O)o1)C2 | -10.8% |
| CC(Cn1cccn1)NC(=O)NCc1cccnc1OC1CCCC1 (centres undefined) | 4.86% |
| COc1ccc(CN(C)CC2CCCN2c2cccnn2)cc1F (centres undefined) | 4.48% |
| C[C@@H](NC(=O)c1cccs1)c1onc(-c2cccnc2)c1C(=O)O | 6.09% |
| Cc1nc(Nc2cnccn2)cc(C2CN(C(C)C)C2)n1 | -27.1% |
| c1cc(CNCC2Cn3nncc3CO2)co1 (centres undefined) | 7.8% |
| CN(C)CCN1CCCC12CCN(C(=O)c1ccco1)CC2 | 1.49% |
| Cc1ccc(CN2C[C@@H]3[C@@H](C(=O)NCC4CC4)CCS(=O)(=O)[C@@H]3C2)cc1 | -4% |
| Cc1cnc(N2C[C@H]3CCN(CC4CC4)C[C@H]3C2)nc1 | 6.34% |
| CCO[C@H]1CO[C@@]2(CCN(Cc3ccc4c(c3)OCO4)C2)C1 | 0.493% |
| Cc1ccc(S(=O)(=O)NC(C)(C)CN)c(F)c1 | -8.73% |
| COc1ccc(CN2C[C@@H](OCc3csc(C)n3)[C@H]3COC[C@H]32)cc1 | -17.3% |
| CC(NCc1cccc(C#N)c1)c1ccccn1 (centres undefined) | -9.61% |
| CCOCC1CN(Cc2cccnc2)Cc2nn(C)cc21 (centres undefined) | -81.6% |
| Cc1noc(C)c1CN1CCOC2(CCCN(c3ncccn3)C2)C1 (centres undefined) | 8.27% |
